Measured values published in article PMC3561764 (Nature, 2007).
No end group written: not given here.

Columns and labels:
[1] = system: EGFR kinase domain K799E mutant; assay: interaction with K799E mutant kinase domain; type: binding; conditions: Supplemental Figure 5
[2] = system: EGFR kinase domain; assay: crystal structures of EGFR kinase domain/Mig6 peptide complexes; type: binding; conditions: 25-residue epitope, residues 337–361
[3] = system: EGFR kinase domain attached to lipid vesicles; assay: vesicle-based kinase assay; type: biochemical; conditions: wild type kinase 3.5 μM, substrate peptide 1 mM, Fig. 2c
Outline: (§1)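 Wild-type EGFR kinase domain assayed either free in solution at 14 μM, or tethered to lipid vesicles at 3.5 μM. Vesicle tethering raises the local kinase concentration and promotes asymmetric dimer formation. Substrate peptide was held at 1 mM in all runs. Activity is reported as initial velocity normalised by kinase concentration.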

[4] = target: EGFR kinase domain, wild type (UniProt P00533 696-1022); assay: fluorescence polarisation
[5] = system: EGFR; conditions: ref [3],[5],[12]; cited from earlier work
[6] = system: EGFR; conditions: mouse skin; ref [8]; cited from earlier work
[7] = target: wild type EGFR kinase domain (Homo sapiens, UniProt P00533); assay: kinase assay in solution, wild type; type: biochemical; conditions: kinase 14 μM, substrate peptide 1 mM, Fig. 3b
Outline: as §1

Molecule: Mig6^segment 1: 25-residue epitope of Mig6 sufficient for binding to the EGFR kinase domain (residues 337–361)
- effect of K799E kinase mutation on interaction with Mig6^segment 1 [1]: does not affect the conformation of the kinase domain or its interaction
- binding to the EGFR kinase domain (crystal structures) [2]: sufficient for binding to the EGFR kinase domain

Molecule: 25-residue peptide: 25-residue peptide (residues 340–364), which lacks 3 residues in the N-terminal portion of Mig6^segment 1
- inhibition of the kinase domain attached to lipid vesicles, in words [3]: much less potent

B1: 30-residue fluorescein-labeled Mig6 peptide (residues 334–363) M346L (peptide, UniProt Q9UJM3 334-363, looked up)
peptide: SPKSLPSYLNGVLPPTQSFAPDPKYVSSKA
modifications: also: fluorescein label, position not given here
- binding result [4]: binds

B2: Mitogen-induced gene 6 (protein, UniProt Q9UJM3 1-462, looked up)
chain: MSIAGVAAQEIRVPLKTGFLHNGRAMGNMRKTYWSSRSEFKNNFLNIDPITMAYSLNSSAQERLIPLGHASKSAPMNGHCFAENGPSQKSSLPPLLIPPSENLGPHEEDQVVCGFKKLTVNGVCASTPPLTPIKNSPSLFPCAPLCERGSRPLPPLPISEALSLDDTDCEVEFLTSSDTDFLLEDSTLSDFKYDVPGRRSFRGCGQINYAYFDTPAVSAADLSYVSDQNGGVPDPNPPPPQTHRRLRRSHSGPAGSFNKPAIRISNCCIHRASPNSDEDKPEVPPRVPIPPRPVKPDYRRWSAEVTSSTYSDEDRPPKVPPREPLSPSNSRTPSPKSLPSYLNGVMPPTQSFAPDPKYVSSKALQRQNSEGSASKVPCILPIIENGKKVSSTHYYLLPERPPYLDKYEKFFREAEETNGGAQIQPLPADCGISSATEKPDSKTKMDLGGHVKRKHLSYVVSP
modifications: full-length C-terminal Myc tag
- binding to activated EGFR compared with unliganded receptor [5]: bind more tightly to activated EGFR than to the unliganded receptor
- inhibition of EGFR-mediated signals [6]: inhibits EGFR-mediated signals in mouse skin

B3: Mig6^segment 1–2 (Y358A) (peptide, UniProt Q9UJM3 336-412, looked up, variant M346L Y358A)
chain: KSLPSYLNGVLPPTQSFAPDPKAVSSKALQRQNSEGSASKVPCILPIIENGKKVSSTHYYLLPERPPYLDKYEKFFR
- inhibition of basal activity of wild type kinase domain in solution, in words [7]: does not show any inhibition
